Sampled rows, rich in hits. Any-hit rate of the full collection: about 2.9%.
MEKK2 WT-MEK5 = modulators of MEK5 binding to wildtype MEKK2, primary screen, biochemical, multiplex bead flow cytometry, Alexa488-MEK5 | Alexa488-MEK5 binding to MEKK2 WT; actives lie on both sides | binding response (% of control), % at 10 µM | actives 1.1% (n = 290,000); in the data active = binding response below about 67% or above about 130%
Dynein transport = inhibitors of GR-EGFP nuclear translocation, primary screen, dynein cargo transport inhibitor project, imaging, high-content, 3617.4 mouse cells | test concentration mostly 20 µM; stimulated with dexamethasone, 1 µM; stronger effect = lower value | z-score, hits read low | actives 0.47% (n = 220,000) | AID 1381, 2008;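 active = plate z-score of nuclear minus cytoplasmic receptor signal below a set negative limit, without overly bright fluorescence or cell loss, cut at about -3.5 in these data, passing the limit was not always enough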;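 note: z-score of nuclear minus cytoplasmic ring GR-EGFP intensity difference per well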
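Buffer or medium: tet-free, stripped-serum medium; Also added: dexamethasone, 1.0 µM final; Technique: high-content fluorescence imaging after fixation; Times: 48 h induction, 1 h compound, 30 min dex at 37 °C; Read-out: per-cell GR-EGFP intensity, nucleus versus surrounding cytoplasmic ring, well-averaged.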
MEKK3 PB1 HTS = modulators of MEKK3-MEK5 PB1 binding, primary screen, biochemical, wildtype MEKK3, multiplex bead flow cytometry, Alexa488-MEK5; bead-based flow cytometry, Alexa488-MEK5 binding to MEKK3; actives lie on both sides; 0 = blocked by unlabeled MEK5, 100 = vehicle; binding response (% of control), % at 10 µM; Mitogen-activated protein kinase kinase kinase 3 (Homo sapiens), Q99759; actives 1.4% (n = 290,000);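 active = binding response more than 3 SD above or below the average of its plate-row segment, actives on both sides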;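 note: Alexa488 bead fluorescence after subtracting the streptavidin-only scavenger bead signal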
Target sequence (Q99759 whole entry, looked up): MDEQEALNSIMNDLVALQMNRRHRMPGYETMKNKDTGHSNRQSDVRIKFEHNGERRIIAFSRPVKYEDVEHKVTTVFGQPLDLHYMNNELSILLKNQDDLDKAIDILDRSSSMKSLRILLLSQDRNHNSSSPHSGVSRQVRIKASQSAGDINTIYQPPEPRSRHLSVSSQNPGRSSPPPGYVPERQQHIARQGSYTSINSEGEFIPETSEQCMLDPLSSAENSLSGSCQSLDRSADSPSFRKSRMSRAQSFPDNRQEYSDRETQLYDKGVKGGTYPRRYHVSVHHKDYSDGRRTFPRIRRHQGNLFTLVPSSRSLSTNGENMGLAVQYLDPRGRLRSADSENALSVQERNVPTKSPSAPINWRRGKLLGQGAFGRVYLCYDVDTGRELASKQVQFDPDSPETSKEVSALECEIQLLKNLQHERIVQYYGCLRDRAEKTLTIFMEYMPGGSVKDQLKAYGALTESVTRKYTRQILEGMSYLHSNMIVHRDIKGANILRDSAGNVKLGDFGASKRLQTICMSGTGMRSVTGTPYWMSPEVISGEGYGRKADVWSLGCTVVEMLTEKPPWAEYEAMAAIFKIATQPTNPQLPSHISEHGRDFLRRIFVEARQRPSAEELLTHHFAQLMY
B2AR ag = beta2AR agonists driving receptor internalization, primary screen, cell-based, FAP fluorogen, flow cytometry. response, % (test concentration not listed). Am2.2-beta2AR cells. Beta-2 adrenergic receptor (Homo sapiens), P07550. actives 0.43% (n = 340,000);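 active = response above a set limit, near 3 SD of response in nonfluorescent compounds, cut at about 42% in these data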
MEKK2 mut-MEK5 = MEK5 binding signal on mutant MEKK2 PB1, primary screen, biochemical, multiplex bead flow cytometry, Alexa488-MEK5. AID 1530, 2009. actives 0.35% (n = 290,000). Alexa488-MEK5 binding to MEKK2 mutant. percent response, % at 10 µM; in the data active = percent response above about 24%, passing the limit was not always enough
ATG4B inhibitor = ATG4B protease inhibitors, primary screen, biochemical, fluorescence, uHTS; Cysteine protease ATG4B (Homo sapiens), Q9Y4P1; inhibition, % at 8.33 µM; AID 504462, 2011; actives 0.51% (n = 340,000); ATG4B cleavage of LC3-PLA2, NBD-HPC fluorescence, 1 h; in the data active = inhibition above about 40%
ATG4B conf = ATG4B protease inhibitors, retest, confirmation, biochemical, fluorescence, single concentration; inhibition, % at 8.33 µM; shares compounds with ATG4B inhibitor; ATG4B protease fluorescent substrate cleavage assay; actives 92% (n = 320); in the data active = inhibition above about 39%
PLA2 ctr = PLA2 enzyme inhibition, counter-screen for ATG4B inhibitor project, biochemical, single concentration, uHTS hits; shares compounds with ATG4B inhibitor; purified PLA2, NBD-C6-HPC fluorescence, 45 min; inhibition, % at 8.33 µM; actives 66% (n = 1,600); AID 588402, 2011; in the data active = inhibition above about 50%
Numbers stand for hits; n = inactive; x = no result shown.

SMILES	MEKK2 WT-MEK5	Dynein transport	MEKK3 PB1 HTS	B2AR ag	MEKK2 mut-MEK5	ATG4B inhibitor	PLA2 ctr	others
CCOc1ccc(Cl)cc1CNCCCSc1nc(C)cc(C)n1	n	x	n	n	n	n	x
CC1(C)Oc2ccc3ccc(=O)oc3c2C(/C=N/O)=C1Cl	n	x	n	n	n	n	x
COc1ccccc1OCC(=O)Nc1cc(S(=O)(=O)N2CCCCC2)ccc1N1CCCCC1	n	n	n	n	n	42	n
CC1(C)Cc2ccccc2-c2nnc(SCC(=O)Nc3nc4ccccc4s3)n21	n	n	n	x	n	42	51
CCOc1ccc(-n2nnnc2SCC(=O)c2ccccc2)cc1	n	n	n	n	n	41	51
CCN(CC)c1nc(N)c2c(N)n(-c3ccccc3C)c(=S)c(C#N)c2c1C#N	n	n	n	n	n	54	70
CCCCc1ccc(/C=C2\C(=O)ON=C2c2ccccc2)s1	n	n	n	n	n	n	x
CC(Sc1ccccc1)C(=O)NNC(=O)c1csc(N2CCOCC2)n1 (stereo not drawn)	x	x	x	n	x	n	x
CCOC(=O)c1sc(NC(=O)CCCn2nc([N+](=O)[O-])c(Cl)c2C)c(C(=O)OCC)c1C	n	n	n	n	n	57	52
CCN1CCN(Cc2ccc(NC(=O)c3ccc(C)c(NC(=O)c4cncc(-c5cccs5)c4)c3)cc2C(F)(F)F)CC1	x	x	x	n	x	n	x
Cc1cc(C)cc(NC(=S)NCc2ccncc2)c1	n	n	n	n	n	n	x
Cc1ccc(-c2cc(-c3ccccc3C)[nH]n2)c(O)c1	n	n	n	n	n	57	74
COc1ccc(-n2nc(C(=O)NCC(=O)Nc3cccc(Cl)c3)c3ccccc3c2=O)cc1OC	n	x	n	n	n	n	x
CCN(CC)CCOC(=O)c1ccc(NC(=O)CCCN2C(=O)/C(=C/c3cccs3)SC2=S)cc1	n	x	n	n	n	n	x
COc1ccc(C)cc1S(=O)(=O)N(CC(=O)Nc1cc([N+](=O)[O-])ccc1C)c1ccc(C)c(C)c1	n	n	n	n	n	77	87
N=c1c2c(-c3ccccc3)c(-c3ccccc3)n(Cc3ccco3)c2ncn1CCCn1ccnc1	n	n	n	n	n	n	x
CCn1cnc2cc(NCc3ccc(OC)cc3)ccc21	n	n	n	n	n	n	x
CC12CCC(C(=NO)C1=O)C2(C)C (stereo not drawn)	x	x	x	n	x	n	x
Cc1ccc(N(CC(=O)Nc2ccccc2-c2ccccc2)S(=O)(=O)c2ccccc2)cc1	n	n	n	n	n	n	x
CC(C)N1CCc2c(sc(NC(=O)CN3C(=O)c4ccccc4C3=O)c2C(N)=O)C1	n	n	n	n	n	n	x
CC(/C=C\c1ccccc1)=C/C(=O)O	n	n	n	n	n	n	x
NS(=O)(=O)c1cc(C(=O)NC2CCSc3ccccc32)ccc1Cl (stereo not drawn)	n	x	n	n	n	54	n	ATG4B conf=43
Cc1c(CCC(=O)O)c(=O)oc2cc3occ(C(C)(C)C)c3cc12	n	n	n	n	n	44	61
Nc1ccc(O)c(-c2nc3ccccc3s2)c1	n	n	n	n	n	n	x
CN(C(=O)c1cccc(NC(=O)Cc2ccc(NC(=O)C3CCN(C(=O)C4CCCC4)CC3)cc2)c1)C1CC1	x	x	x	n	x	n	x
SMILES	MEKK2 WT-MEK5	Dynein transport	MEKK3 PB1 HTS	B2AR ag	MEKK2 mut-MEK5	ATG4B inhibitor	PLA2 ctr	others
O=C(NCCCN1CCOCC1)c1ccc(/C=C2\Oc3ccccc3N(Cc3ccccc3F)C2=O)cc1	n	x	n	n	n	n	x
COc1cccc(NC(=O)c2sc3nc(N4CCOCC4)c4c(c3c2N)CCCC4)c1	n	x	n	n	n	n	x
O=C(CSc1nnc(COc2ccccc2)o1)NCCc1ccccc1	n	n	n	n	n	n	x
CC(C(=O)Nc1ccc(C(=O)O)c(O)c1)N1C(=O)/C(=C\c2ccco2)SC1=S (stereo not drawn)	n	x	n	n	n	48	n	ATG4B conf=62
CCN(CC)S(=O)(=O)c1cc(NC(=O)CNc2cccc(S(=O)(=O)N3CCOCC3)c2)ccc1C	x	x	x	n	x	n	x
Cc1nn(Cc2c(F)c(F)c(F)c(F)c2F)c(C)c1NC(=O)c1ccc(COc2ccc(F)cc2)o1	n	n	n	n	n	67	68
O=C(O)c1cc(Cl)c(Cl)cc1C(=O)N(Cc1ccccc1)Cc1ccccc1	n	x	n	n	n	43	52
CC#CC(=O)N1CCC(CCc2ccccc2)(C(=O)OCC)CC1	n	n	n	n	n	49	n
Cc1ccc(C2C(/C=C3/SC(=S)NC3=O)=C(c3cccs3)Oc3ccccc32)cc1 (stereo not drawn)	n	n	n	n	n	57	55
Oc1ccc(N=Nc2nc(-c3ccccc3)c(-c3ccccc3)[nH]2)cc1	n	n	n	n	n	48	n	ATG4B conf=67
Cc1[nH]c(=S)sc1Cc1ccc(F)cc1	n	n	n	n	n	40	n
CCc1nc(SCC(=O)N2CC(=O)Nc3ccccc32)c2c(C)c(C)sc2n1	n	n	n	n	n	71	77

Source: PubChem BioAssay (several laboratories)
